Compound activity from PubChem.
Sampled rows, rich in hits. Any-hit rate of the full collection: about 1.8%.
CHRM4 agonist – agonists of human muscarinic M4 receptor (CHRM4). activation, % at 3 µM. P08173. 0.14% of 360,000 active. AID 624127. CHO-K1 hM4/Gqi5, Fluo-8 calcium fluorescence; vehicle 0%, full acetylcholine response 100%;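 active = activation above the run mean over all test wells plus 3 SD, cut at about 32% in these data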;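 note: peak over basal fluorescence ratio per well then scaled between controls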
CHRM5 agonist – CHRM5 agonism in calcium assay; AID 624037; 0.19% of 360,000 active; P08912; CHO-K1 hM5 cells, Fluo-8 calcium fluorescence; 0% DMSO wells, 100% maximal acetylcholine response; activation, % at 3 µM;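 active = activation above the run's mean over test compounds plus 3 SD, cut at about 23% in these data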;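 note: signal is peak over basal fluorescence ratio across the kinetic read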
Target sequence (P08912 whole entry, looked up): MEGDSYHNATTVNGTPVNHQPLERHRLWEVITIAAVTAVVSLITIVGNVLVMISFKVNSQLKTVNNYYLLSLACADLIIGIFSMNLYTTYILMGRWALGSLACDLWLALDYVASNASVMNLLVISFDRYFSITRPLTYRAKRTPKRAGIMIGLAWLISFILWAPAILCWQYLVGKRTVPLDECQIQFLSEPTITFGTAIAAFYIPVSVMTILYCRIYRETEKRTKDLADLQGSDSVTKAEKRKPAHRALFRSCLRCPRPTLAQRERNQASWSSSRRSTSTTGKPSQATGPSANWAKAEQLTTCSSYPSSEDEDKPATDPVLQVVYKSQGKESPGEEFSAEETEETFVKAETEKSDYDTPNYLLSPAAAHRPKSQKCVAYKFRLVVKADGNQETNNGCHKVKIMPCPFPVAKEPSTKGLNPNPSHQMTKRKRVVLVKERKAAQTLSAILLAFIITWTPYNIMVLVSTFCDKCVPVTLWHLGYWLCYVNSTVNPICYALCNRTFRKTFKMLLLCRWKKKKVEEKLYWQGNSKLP
CHRM5 PAM – potentiates acetylcholine response at human M5 receptor; P08912; CHO-K1 hM5, Fluo-8 calcium, ACh EC20 PAM; 0% = ACh EC20, 100% = ACh EC100; activation, % at 3 µM; 0.3% of 360,000 active; AID 624038;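 active = activation above the run cutoff, the mean activation of all test compounds plus 3 SD, cut at about 18% in these data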
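System: CHO-K1 hM5 cells. Reagent: acetylcholine, EC20 level. Compound dosing: single dose, 3 µM nominal final test concentration. Timing: Post-acetylcholine fluorescence recording 140 s. Detection: Fluo-8 calcium fluorescence. Read-out: % activation, ACh-normalized. Benchmarks: ACh EC20 and EC100 wells. Repeats: singlicate, one well per test compound.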
CHRM5 antagonist – CHRM5 antagonism in calcium assay; P08912; CHO-hM5 cells, Fluo-8 calcium fluorescence, ACh EC80; inhibition, % at 3 µM; 0.59% of 360,000 active;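 active = inhibition above a per-plate cutoff, the mean of that plate's test compounds plus 3 SD, cut at about 27% in these data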
M4 PAM – positive allosteric modulators of human muscarinic M4 receptor; P08173; CHO-K1 hM4/Gqi5, Fluo-8 calcium fluorescence, ACh EC20; 0% = ACh EC20, 100% = maximal ACh; activation, % at 3 µM; 0.4% of 360,000 active; AID 624126;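 active = activation above its plate's cutoff, the mean activation of sample wells plus 3 SD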
M4 antag – antagonists of human muscarinic M4 receptor (CHRM4); P08173; CHO-hM4 cells, ACh EC80, Fluo-8 calcium fluorescence; inhibition, % at 3 µM; 0.73% of 360,000 active; AID 624125;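 active = inhibition above its plate's cutoff, the mean inhibition of sample wells plus 3 SD, cut at about 27% in these data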
A number is an active result; – = inactive; ! = a repeat was not active.

SMILES | CHRM4 agonist | CHRM5 agonist | CHRM5 PAM | CHRM5 antagonist | M4 PAM | M4 antag
Nc1nc(N2CCN(c3ccccn3)CC2)nc2ccccc12 | – | – | – | – | – | 27
COc1cc(C(c2c(C(=O)O)[nH]c3ccccc23)c2c(C(=O)O)[nH]c3ccccc23)ccc1OCc1ccccc1 | – | – | – | – | – | –
N#C/C(=C\c1ccc(N2CCCCC2)o1)C(=O)Nc1cccc(Br)c1 | 47 | 60 | – | 59 | – | 32
CC1c2cc3c(cc2CCN1S(=O)(=O)c1ccccc1)OCCCO3 (stereo unspecified) | – | – | – | – | – | –
CCOC(=O)C(=O)Nc1nnc(Cc2ccc(OC)c(OC)c2)s1 | – | – | – | – | – | –
N=C1N(/N=C/c2ccccc2)C(=Nc2ccccc2)C(=S)N1c1ccccc1 | – | – | – | – | – | 55
Cc1ccc(NC(=S)NNC(=O)c2cccc([N+](=O)[O-])c2)cc1Cl | – | – | – | 27.9 | – | –
Cc1ccc(C(=O)c2cc([N+](=O)[O-])ccc2N2CCN(C)CC2)cc1 | – | – | – | – | – | –
CC(C)CCN1CCN(Cc2cccc(-n3cccn3)c2)CC1CCO (stereo unspecified) | – | – | – | – | – | –
O=C(CSc1nnnn1-c1ccccc1)NCc1cccs1 | – | – | 20 | – | – | –
Cn1c(SCC(=O)N2CCOCC2)nc2cccnc21 | – | – | 21 | – | – | –
CCOC(=O)C1CCN(Cc2cc(Cl)c3ccccc3c2O)CC1 | – | – | – | – | – | 29
COc1cccc(C(c2nnnn2-c2c(C)cccc2C)N2CCN(C/C=C/c3ccccc3)CC2)c1OC (stereo unspecified) | – | – | – | – | – | –
NS(=O)(=O)c1ccc(CCNC(=O)c2cc(-c3cccs3)nc3ccccc23)cc1 | – | – | – | – | – | –
CC(C)(C)N/C=C(\C#N)S(=O)(=O)c1ccc(Br)cc1 | – | – | – | – | – | –
CCn1c2ccccc2c2nnc(SCCN3CCCCC3)nc21 | – | – | – | – | – | 27.6
O=C(NCc1ccco1)c1nnc(Cc2ccc(F)cc2)o1 | – | – | – | – | – | –
COc1ccc(C(=O)NCCc2ccccc2F)cc1OC1CCN(C(C)=O)CC1 | – | – | – | – | – | –
Fc1ccc(C2=CC(c3ccco3)n3ncnc3N2)cc1 (stereo unspecified) | – | – | – | – | – | –
O=C(COc1ccccc1)NCc1nnc2c3ccccc3c(-c3ccccc3)nn12 | – | – | – | – | – | –
Cc1cccc(OCC(=O)Nc2ccc(N3CCN(C(=O)c4ccco4)CC3)cc2)c1 | – | – | – | 27 | – | –
Cc1ccccc1C(=O)NNC(=S)NC(=O)c1ccc(Cl)cc1Cl | 84 | 53 | – | – | – | –
CCNC(=O)CC1C(=O)N(c2ccccc2)C(=O)N1CCC(C)C (stereo unspecified) | – | – | – | – | 25.1 | –
O=C(OCCN1CCCC1)C1(c2ccccc2)CCCC1 | – | – | – | 99 | – | 94
Cc1cc(O)c(-c2cc(C(=O)Nc3ccc(S(=O)(=O)N4CCOCC4)cc3)[nH]n2)cc1C | – | – | – | – | – | –
SMILES | CHRM4 agonist | CHRM5 agonist | CHRM5 PAM | CHRM5 antagonist | M4 PAM | M4 antag
CC(=O)Nc1cccc(C(=O)/C=C/c2ccc(N(C)C)cc2)c1 | 68 | 74 | – | 34 | – | 39
COC(=O)C1CCN(Cc2ccc(C)cc2)CC1 | – | – | – | – | – | –
CSCCC(NC=O)C(=O)NC(C)C(=O)O (stereo unspecified) | – | – | – | – | – | –
CC(C1CC2CCC1C2)n1c(-c2ccco2)n[nH]c1=S (stereo unspecified) | – | – | – | 28.9 | – | –
O=C1CCCC(O)=C1N=Nc1cccc(C(=O)O)c1 | – | – | – | – | 20 | –
O=C1C=CC(=Nc2cccc3c2C(=O)c2ccccc2-3)O1 | 67 | 45 | – | – | – | –
COc1cc(-c2coc3c(C(=O)NCc4ccc(OC)c(OC)c4)cccc23)ccc1O | – | – | – | – | – | –
O=C(Cc1ccc(S(=O)(=O)N2CCOCC2)s1)NCCOc1ccccc1 | – | – | – | – | – | –
CC1=C(C(=O)OC2CCCCCC2)C(c2ccc(C)o2)C2=C(CCCC2=O)N1 (stereo unspecified) | – | – | – | – | – | –
CN(C)c1ccc(/C=C(/C#N)C(=O)NCc2ccccc2)o1 | – | 25 | – | – | – | –
CCOC(=O)CSc1nc2cc(S(=O)(=O)N3CCOCC3)ccc2n1CC | – | – | – | – | – | –
CC(C)=C(C#N)c1nc2ccccc2s1 | – | – | – | 27 | – | –
COc1cccc(-c2ccc(=O)n(CC(=O)Nc3ccc(C(=O)N4CCCC4)cc3)n2)c1 | – | – | 19 | – | – | –
CCOC(=O)Cc1csc(SCC(=O)NC2CCC(C)CC2)n1 (stereo unspecified) | – | – | – | – | 20 | –
CCCCSc1nnc(-c2ccccc2NC(C)=O)c(=O)[nH]1 | – | – | – | – | – | –
O=C(NN=Cc1ccc(Cl)cc1Cl)C1CC1 | – | – | – | – | – | –
CN(Cc1ccc2ccccc2c1)C(=O)c1ccc(C(F)(F)F)cc1 | – | – | – | 27 | – | –
CCc1c(-c2cccc(OC)c2)ncn1Cc1cccc(-c2ccccc2)c1 | – | – | – | – | – | 34
O=C(CN1CCC(NC(=O)c2ccccc2Cl)CC1)NCc1ccccc1 | – | – | – | – | – | –
COc1ccc(NC(=O)C2CCC(C)(C(=O)O)C2(C)C)cc1 (stereo unspecified) | – | – | – | – | – | 28
CN(C)c1ccc(C=c2c3ccccc3n3c2c2ccccc2[n+]3C)cc1 | – | – | – | – | – | 32.5
Nc1ccc(C(=O)O)c(O)c1 | – | – | – | – | – | 43.2!
CCNCCC(=O)N1c2ccccc2Sc2ccc(C(F)(F)F)cc21 | – | – | – | 100 | – | 96
CNc1ccc2c3c(cccc13)C(=O)N(C)C2=O | 229 | 125 | – | 43 | – | 40
O=C(NNC1CC(=O)N(c2ccc(Cl)cc2)C1=O)c1ccco1 (stereo unspecified) | – | – | – | – | – | –
Cc1ccccc1CN1[C@@H](C(C)C)COCCS1(=O)=O | – | – | – | – | – | –
Cc1cc(C)c(S(=O)(=O)c2ccc(Cl)cc2)c(Cl)n1 | – | – | – | – | – | –
